Source: ChEMBL document CHEMBL1147480, “Synthesis, absolute stereochemistry and molecular design of the new antifungal and antibacterial antibiotic produced by Streptomyces sp.201” (2004)
≈ marks a conversion by molar mass, not a printed value.

Key:
Format in all cases: functional
[1] = system: Thanatephorus cucumeris; test: Minimum fungicidal concentration required against Rhizoctonia solani
How it was run: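 Tube assay in molten M2 agar (g/L: yeast extract 5.00, NaCl 10.00, KH2PO4 0.10, MgSO4·7H2O 0.05, dextrose 10.00, agar 15.0, pH 7.1). Stock in sulfoxide solvent, diluted in phosphate buffer pH 7.4 and culture broth; final 1–600 µg/mL. Spore suspension in Ringer's solution, 3×10^5 CFU/mL; 35 °C, 48 h. MFC = lowest concentration killing 95% of inoculum.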

[2] = system: Bacillus subtilis; test: Minimum inhibitory concentration required for antibacterial activity against Bacillus subtilis
How it was run: (§1)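 Broth tube dilution in nutrient broth (5 mL final volume). The compound was diluted in phosphate buffer pH 7.4 and culture broth to final concentrations of 1–600 µg/mL. Inoculum was adjusted to 3×10^5 CFU/mL in Ringer's solution, then incubated at 35 °C for 24 h. Tubes without visible growth were subcultured (10 µL) onto agar plates at 35 °C and checked microscopically for growth.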

[3] = system: Mycobacterium tuberculosis; test: Minimum inhibitory concentration required for antibacterial activity against Mycobacterium tuberculosis
How it was run: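 Tube dilution in M-33 broth (yeast extract, tryptone, glucose, pH 7.0; 5 mL final volume). Test agent was diluted in phosphate buffer pH 7.4 and broth to a final 1–600 µg/mL. Inoculum was 3×10^5 CFU/mL prepared in Ringer's solution, incubated at 35 °C for 120 h. Clear tubes were subcultured (10 µL) on agar at 35 °C and examined under a microscope for growth.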

[4] = system: Escherichia coli; test: Minimum inhibitory concentration required for antibacterial activity against Escherichia coli
How it was run: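 Broth tube dilution in nutrient broth; stock in sulfoxide solvent, diluted in phosphate buffer pH 7.4 and culture broth to final 1–600 µg/mL. Inoculum in Ringer's solution, 3×10^5 CFU/mL; 35 °C for 24 h. Tubes without visible growth subcultured (10 µL) onto agar plates at 35 °C, growth checked by microscope.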

[5] = system: Proteus vulgaris; test: Minimum inhibitory concentration required for antibacterial activity against Proteus vulgaris; how it was run: as §1

Row | Compound | MFC [1] [µg/mL] | MIC [2] [µg/mL] | MIC [3] [µg/mL] | MIC [4] [µg/mL] | MIC [5] [µg/mL]
1 | CCCCCCCCOC(=O)c1ccncc1 [ISONICOTINIC ACID OCTYL ESTER] | 18 (≈ 76.5 µM) | 16 (≈ 68 µM) | 8 (≈ 34 µM) | 12 (≈ 51 µM) | 6 (≈ 25.5 µM)
2 | CCCCCOC(=O)c1ccncc1 [ISONICOTINIC ACID PENTYL ESTER] | 14 (≈ 72.4 µM) | 20 (≈ 103 µM) | 10 (≈ 51.7 µM) | 20 (≈ 103 µM) | 14 (≈ 72.4 µM)
3 | CCCCC[C@@H](C)COC(=O)c1ccncc1 [ISONICOTINIC ACID 2-METHYL-HEPTYL ESTER] | 24 (≈ 102 µM) | 16 (≈ 68 µM) | 10 (≈ 42.5 µM) | 30 (≈ 127 µM) | 6 (≈ 25.5 µM)
4 | CCCCCCCCCCCCCCCCCCOC(=O)c1ccncc1 [ISONICOTINIC ACID OCTADECYL ESTER] | 600 (≈ 1600 µM) | 600 (≈ 1600 µM) | 320 (≈ 852 µM) | 56 (≈ 149 µM) | 500 (≈ 1330 µM)
5 | CCCCC[C@H](C)COC(=O)c1ccncc1 [(S)-2-METHYLHEPTYL ISONICOTINATE] | 32 (≈ 136 µM) | 20 (≈ 85 µM) | 14 (≈ 59.5 µM) | 40 (≈ 170 µM) | 14 (≈ 59.5 µM)
6 | CCCCCCOC(=O)c1ccncc1 [ISONICOTINIC ACID HEXYL ESTER] | 44 (≈ 212 µM) | 50 (≈ 241 µM) | 24 (≈ 116 µM) | 35 (≈ 169 µM) | 36 (≈ 174 µM)
7 | CCCCCCCOC(=O)c1ccncc1 [ISONICOTINIC ACID HEPTYL ESTER] | 15 (≈ 67.8 µM) | 24 (≈ 108 µM) | 16 (≈ 72.3 µM) | 16 (≈ 72.3 µM) | 16 (≈ 72.3 µM)
8 | CCCCOC(=O)c1ccncc1 [ISONICOTINIC ACID BUTYL ESTER] | 600 (≈ 3350 µM) | 600 (≈ 3350 µM) | 280 (≈ 1560 µM) | 500 (≈ 2790 µM) | 500 (≈ 2790 µM)
